Where a SMILES comes first, the peptide text is derived from it.
What was measured:
Homo sapiens [1] = organism: Homo sapiens; assay: Selectivity ratio, ratio of Ki for human KOR to Ki for human NOP
[2] = Metabolic stability in Wistar rat plasma assessed as URRQ[CHA] formation by measuring relative abundance measuring after 60 mins by HPLC analysis relative to control; assay type: ADME, cell-free; details: 1 h
In short: (§1)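 Peptide at 1 mg/mL in sterile PBS pH 7.4 was mixed 1:1 with thawed, centrifuged Wistar rat plasma supernatant and incubated at 37°C in triplicate. Samples at 0, 1, 2, 3, 4, 6 and 24 h were quenched with acetonitrile and then 2% TFA/water, and analysed by HPLC with inline electrospray MS.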

Homo sapiens [3] = organism: Homo sapiens; assay: Selectivity ratio, ratio of Ki for human KOR to Ki for human MOR
[4] = Metabolic stability in Wistar rat plasma assessed as Q[CHA]CC formation by measuring relative abundance measuring after 60 mins by HPLC analysis relative to control; assay type: ADME, cell-free; details: 1 h; in short: as §1
[5] = Metabolic stability in Wistar rat plasma assessed as half life by HPLC analysis; assay type: ADME, cell-free; in short: as §1
Homo sapiens [6] = organism: Homo sapiens; assay: Selectivity ratio, ratio of Ki for human KOR to Ki for human DOR
[7] = target: T1, Kappa-type opioid receptor (Homo sapiens, UniProt P41145); assay: Agonist activity at human kappa opioid receptor expressed in CHO-K1 cells assessed as inhibition of forskolin-stimulated cAMP production incubated for 30 mins by LANCE cAMP assay; assay type: cell-based
T1 sequence (P41145 whole entry): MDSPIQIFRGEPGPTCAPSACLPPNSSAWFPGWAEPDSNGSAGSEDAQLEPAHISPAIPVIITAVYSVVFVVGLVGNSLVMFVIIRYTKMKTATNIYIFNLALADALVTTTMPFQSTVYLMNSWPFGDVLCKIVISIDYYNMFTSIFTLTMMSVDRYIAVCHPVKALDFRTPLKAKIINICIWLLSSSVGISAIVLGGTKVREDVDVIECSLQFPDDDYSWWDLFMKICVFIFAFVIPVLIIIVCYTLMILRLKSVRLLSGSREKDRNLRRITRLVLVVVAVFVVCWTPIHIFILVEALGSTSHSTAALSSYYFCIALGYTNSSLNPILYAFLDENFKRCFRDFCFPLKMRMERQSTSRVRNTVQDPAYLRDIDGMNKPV
In short: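 Transiently KOR-transfected CHO-K1 cells taken 24 h post-transfection, 3,000 cells/well in HBSS stimulation buffer (0.1% BSA, 0.5 mM IBMX, 5 mM HEPES, pH 7.4). Forskolin (1 µM final) and ligand added, then 30 min at RT. LANCE Eu-cAMP tracer/anti-cAMP TR-FRET read after 1 h at RT. Sigmoidal dose-response fit.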

[8] = target: T1, Kappa-type opioid receptor; assay: Displacement of [3H]U69593 from human kappa opioid receptor expressed in CHO-K1 cells incubated for 1 hr by 1450 microbeta scintillation counter analysis; assay type: cell-based
In short: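 Membranes from transiently KOR-transfected CHO-K1 cells (~2 µg/well) used in SPA with 3H-U69,593 (1 nM). Competitor ranged 1 pM–10 µM in 50 mM Tris-HCl pH 7.4, 5 mM MgCl2, 0.1% BSA. Incubated 1 h at room temperature with shaking. Nonspecific binding defined with 10 µM dynorphin A. Sigmoidal dose-response fit; at least three independent experiments in triplicate.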

[9] = target: T1, Kappa-type opioid receptor; assay: Agonist activity at human kappa opioid receptor expressed in CHO-K1 cells assessed as ERK phosphorylation incubated for 2 hrs by Alphascreen surefire method; assay type: cell-based
In short: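 CHO-K1 cells transiently transfected with KOR plasmid, harvested 24 h later, plated at 50,000 cells/well and settled 24 h, then serum-starved 12 h. Ligands in serum-free medium applied 10 min at room temperature. Lysates read by AlphaScreen SureFire phospho-ERK1/2 after 2 h at 37 °C. Curves fitted by sigmoidal dose-response.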

[10] = Metabolic stability in Wistar rat plasma assessed as URR formation by measuring relative abundance measuring after 60 mins by HPLC analysis relative to control; assay type: ADME, cell-free; details: 1 h; in short: as §1

Compound: N=C(N)NCCC[C@H](NC(=O)[C@@H]1CCC(=O)N1)C(=O)N[C@@H](CCCNC(=N)N)C(=O)N[C@@H](CCC(N)=O)C(=O)N[C@@H](CC1CCCCC1)C(=O)N[C@H]1CSSC[C@@H](C(N)=O)NC1=O
- Ratio Ki (Homo sapiens [1]): > 10000
- Activity [2]: 0.1
- Ratio Ki (Homo sapiens [3]): > 10000
- Activity [4]: 0.01
- half-life [5]: 1.5 h
- Ratio Ki (Homo sapiens [6]): > 10000
- EC50 [7]: 15.2 nM
- Ki [8]: 6.7 nM
- EC50 [9]: 1580 nM
- Activity [10]: 0.01

Compound: N=C(N)NCCC[C@@H](NC(=O)[C@@H]1Cc2ccccc2CN1)C(=O)N[C@H](CCCNC(=N)N)C(=O)N[C@@H](CCC(N)=O)C(=O)N[C@@H](CC1CCCCC1)C(=O)N[C@H]1C[Se][Se]C[C@@H](C(N)=O)NC1=O
- half-life [5]: 6 h
- Ki [8]: 2.4 nM

Compound: N=C(N)NCCC[C@H](NC(=O)[C@@H](CCCNC(=N)N)NC(=O)[C@@H](CCCNC(=N)N)NC(=O)[C@@H]1CCCN1C(=O)c1ccccc1)C(=O)N[C@@H](CC1CCCCC1)C(=O)N[C@H]1CSSC[C@@H](C(N)=O)NC1=O
- half-life [5]: 12 h
- Ki [8]: 0.23 nM

Compound: N=C(N)NCCC[C@@H](NC(=O)[C@@H](CCCNC(=N)N)NC(=O)[C@@H]1CCCN1C(=O)c1ccc2ccccc2c1)C(=O)N[C@@H](CCC(N)=O)C(=O)N[C@@H](CC1CCCCC1)C(=O)N[C@H]1CSSC[C@@H](C(=O)O)NC1=O
- half-life [5]: 0.5 h
- Ki [8]: 229 nM

Compound: CC[C@H](C)[C@H](NC(=O)[C@H](CCC(N)=O)NC(=O)[C@H](CCCNC(=N)N)NC(=O)[C@H](CCCNC(=N)N)NC(=O)[C@@H]1CSSC[C@H](NC(=O)[C@@H](N)CC(N)=O)C(=O)N1)C(=O)N[C@H]1CSSC[C@@H](C(N)=O)NC1=O (HELM PEPTIDE1{N.C.C.R.R.Q.I.C.C.[am]}$PEPTIDE1,PEPTIDE1,2:R3-3:R3|PEPTIDE1,PEPTIDE1,8:R3-9:R3$$$V2.0)
- Ratio Ki (Homo sapiens [1]): > 630
- Ratio Ki (Homo sapiens [3]): > 630
- half-life [5]: 0.25 h
- Ratio Ki (Homo sapiens [6]): > 630
- EC50 [7]: 9450 nM
- Ki [8]: 80 nM
- EC50 [9]: 9850 nM

Compound: N=C(N)NCCC[C@@H](NC(=O)[C@@H](CCCNC(=N)N)NC(=O)[C@@H]1CCCN1C(=O)c1ccc(Cl)cc1)C(=O)N[C@@H](CCC(N)=O)C(=O)N[C@@H](CC1CCCCC1)C(=O)N[C@H]1CSSC[C@@H](C(N)=O)NC1=O
- half-life [5]: 1 h
- Ki [8]: 0.13 nM

Compound: N=C(N)NCCC[C@@H](NC(=O)c1cc2ccccc2cc1N)C(=O)N[C@H](CCCNC(=N)N)C(=O)N[C@@H](CCC(N)=O)C(=O)N[C@@H](CC1CCCCC1)C(=O)N[C@H]1CSSC[C@@H](C(N)=O)NC1=O
- half-life [5]: 1 h
- Ki [8]: 0.64 nM

Compound: N=C(N)NCCC[C@@H](NC(=O)[C@@H](CCCNC(=N)N)NC(=O)[C@@H]1CCCN1C(=O)c1ccc(O)cc1)C(=O)N[C@@H](CCC(N)=O)C(=O)N[C@@H](CS)C(=O)N[C@@H](CC1CCCCC1)C(=O)N[C@H]1CSSC[C@@H](C(N)=O)NC1=O
- half-life [5]: 2 h
- Ki [8]: 1.2 nM

Compound: CC[C@H](C)[C@H](NC(=O)[C@H](CCC(N)=O)NC(=O)[C@H](CCCNC(=N)N)NC(=O)[C@@H](N)CCCNC(=N)N)C(=O)N[C@H]1CSSC[C@@H](C(N)=O)NC1=O (HELM PEPTIDE1{R.R.Q.I.C.C.[am]}$PEPTIDE1,PEPTIDE1,5:R3-6:R3$$$V2.0)
- half-life [5]: 0.75 h
- Ki [8]: 270 nM

Compound: N=C(N)NCCC[C@H](NC(=O)[C@H](CCCNC(=N)N)NC(=O)[C@@H]1CSSC[C@H](NC(=O)[C@@H](N)CC(N)=O)C(=O)N1)C(=O)N[C@@H](CCC(N)=O)C(=O)N[C@@H](Cc1cccc2ccccc12)C(=O)N[C@H]1CSSC[C@@H](C(N)=O)NC1=O (HELM PEPTIDE1{N.C.C.R.R.Q.[O=C([C@H](Cc1cccc2ccccc12)N[*:1])[*:2]].C.C.[am]}$PEPTIDE1,PEPTIDE1,2:R3-3:R3|PEPTIDE1,PEPTIDE1,8:R3-9:R3$$$V2.0)
- half-life [5]: < 0.25 h
- Ki [8]: 2.9 nM

Compound: CC[C@H](C)[C@H](NC(=O)[C@H](CCC(N)=O)NC(=O)[C@H](CCCNC(=N)N)NC(=O)[C@H](CCCNC(=N)N)NC(=O)[C@@H]1CSSC[C@H](NC(=O)[C@@H]2CCC(=O)N2)C(=O)N1)C(=O)N[C@H]1CSSC[C@@H](C(N)=O)NC1=O (HELM PEPTIDE1{[Glp].C.C.R.R.Q.I.C.C.[am]}$PEPTIDE1,PEPTIDE1,2:R3-3:R3|PEPTIDE1,PEPTIDE1,8:R3-9:R3$$$V2.0)
- Ratio Ki (Homo sapiens [1]): > 630
- Ratio Ki (Homo sapiens [3]): > 630
- half-life [5]: 0.25 h
- Ratio Ki (Homo sapiens [6]): > 630
- EC50 [7]: 11.5 nM
- Ki [8]: 67.5 nM
- EC50 [9]: 5860 nM

Compound: N=C(N)NCCC[C@H](NC(=O)[C@@H](CCCNC(=N)N)NC(=O)[C@@H]1CCC(=O)N1)C(=O)N[C@@H](CCC(N)=O)C(=O)N[C@@H](CC1CCCCC1)C(=O)N[C@H]1CSSC[C@@H](C(N)=O)NC1=O
- half-life [5]: 1.5 h
- Ki [8]: 13 nM

Compound: N=C(N)NCCC[C@@H](NC(=O)[C@@H](CCCNC(=N)N)NC(=O)[C@@H]1CCCN1C(=O)c1ccccc1)C(=O)NCC(=O)N[C@@H](CC1CCCCC1)C(=O)N[C@H]1CSSC[C@@H](C(N)=O)NC1=O
- half-life [5]: 1 h
- Ki [8]: 0.16 nM

Compound: N=C(N)NCCC[C@@H](NC(=O)c1cnc2ccccc2c1)C(=O)N[C@H](CCCNC(=N)N)C(=O)N[C@@H](CCC(N)=O)C(=O)N[C@@H](CC1CCCCC1)C(=O)N[C@H]1CSSC[C@@H](C(N)=O)NC1=O
- half-life [5]: 0.75 h
- Ki [8]: 0.71 nM

Compound: COc1ccc(C(=O)N2CCC[C@H]2C(=O)N[C@H](CCCNC(=N)N)C(=O)N[C@H](CCCNC(=N)N)C(=O)N[C@@H](CCC(N)=O)C(=O)N[C@@H](CS)C(=O)N[C@@H](CC2CCCCC2)C(=O)N[C@H]2CSSC[C@@H](C(N)=O)NC2=O)cc1
- half-life [5]: 2 h
- Ki [8]: 0.59 nM

Compound: N=C(N)NCCC[C@@H](NC(=O)[C@@H]1CCC(=O)N1)C(=O)N[C@H](CCCNC(=N)N)C(=O)N[C@@H](CCC(N)=O)C(=O)N[C@@H](CC1CCCCC1)C(=O)N[C@H]1C[Se]SC[C@@H](C(N)=O)NC1=O
- half-life [5]: 6 h
- Ki [8]: 7.8 nM

Compound: N=C(N)NCCC[C@@H](NC(=O)[C@@H](CCCNC(=N)N)NC(=O)[C@@H]1CCCN1C(=O)c1ccccc1)C(=O)N[C@@H](CCC(N)=O)C(=O)N[C@H](C(=O)N[C@H]1CSSC[C@@H](C(N)=O)NC1=O)C1CCCCC1
- Ratio Ki (Homo sapiens [1]): > 125000
- Ratio Ki (Homo sapiens [3]): > 125000
- half-life [5]: 20 h
- Ratio Ki (Homo sapiens [6]): > 125000
- EC50 [7]: 0.39 nM
- Ki [8]: 0.48 nM
- EC50 [9]: 0.62 nM

Compound: N=C(N)NCCC[C@@H](NC(=O)[C@@H]1Cc2ccccc2CN1)C(=O)N[C@H](CCCNC(=N)N)C(=O)N[C@@H](CCC(N)=O)C(=O)N[C@@H](CC1CCCCC1)C(=O)N[C@H]1CSSC[C@@H](C(N)=O)NC1=O
- half-life [5]: 0.75 h
- Ki [8]: 0.91 nM

Compound: N=C(N)NCCC[C@@H](NC(=O)[C@@H](CCCNC(=N)N)NC(=O)[C@@H]1CCCN1C(=O)c1ccc2ccccc2c1)C(=O)N[C@@H](CCC(N)=O)C(=O)N[C@@H](CC1CCCCC1)C(=O)N[C@H]1CSSC[C@@H](C(N)=O)NC1=O
- half-life [5]: 0.5 h
- Ki [8]: 0.07 nM

Compound: CC[C@H](C)[C@H](NC(=O)[C@H](CCC(N)=O)NC(=O)[C@H](CCCNC(=N)N)NC(=O)[C@H](CCCNC(=N)N)NC(=O)[C@@H]1CCC(=O)N1)C(=O)N[C@H]1CSSC[C@@H](C(N)=O)NC1=O (HELM PEPTIDE1{[Glp].R.R.Q.I.C.C.[am]}$PEPTIDE1,PEPTIDE1,6:R3-7:R3$$$V2.0)
- Ratio Ki (Homo sapiens [1]): > 250
- Ratio Ki (Homo sapiens [3]): > 250
- half-life [5]: 3 h
- Ratio Ki (Homo sapiens [6]): > 250
- EC50 [7]: 1.9 nM
- Ki [8]: 191 nM
- EC50 [9]: 7490 nM

From ChEMBL document CHEMBL5252514, “Conopeptide-Derived κ-Opioid Agonists (Conorphins): Potent, Selective, and Metabolic Stable Dynorphin A Mimetics with Antinociceptive Properties” (J Med Chem, 2016)
